Consider 14 molecules from PubChem BioAssay.

Calls of active or inactive are those of the source.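 How the source made its calls, unless noted: active means visual image review flags a hit and inhibition of aggregation exceeds 20%; inconclusive means visual hit but inhibition at or below 20%; inactive means no hit on visual image review.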

For orientation: inhibition means the relative decrease from the control value, in per cent.

The nature of assay [1]: inhibitors of TNFa-induced NFkB p65 translocation, primary screen, imaging, HUVEC, MLSMR starter and 10KST1 sets (AID 438;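 active means inhibition above 20% together with a positive visual image hit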;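 further: compound added about 3h40 before a 20 min TNFalpha stimulation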;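 on inhibition: signal is the nuclear over cytoplasmic p65 intensity ratio per well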). As to conditions: HUVEC TNFa-induced p65 nuclear translocation; cell count: measured here: nuclei count (cytotoxicity indicator), at 2.08 µM; inhibition: at 2 µM, stronger effect = higher value, 0% TNFa-plus-vehicle, 100% no-TNFa wells.
Assay [2] is described as follows: inhibitors of mutant huntingtin aggregation, primary screen, imaging, exon1htt(103Q)mCFP cells, high-content imaging (AID 483).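 Further: compound exposure lasted 3 days before fixation.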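 On nuclei count: percent of the per-plate median nuclei count of sample wells.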 Conditions: exon1htt(103Q)mCFP cell line, aggregate imaging, at 2 µM; inhibition of aggregation: stronger effect = higher value; nuclei count: measured here: cell count, toxicity.
A short description of assay [3]: inhibitors of E-selectin induction by TNFa, primary screen, imaging, HUVEC, immunofluorescence, MLSMR starter and 10KST1 sets (AID 487;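 active means visually confirmed hit in the image check and inhibition above 20%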;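 on inhibition: signal is fraction of cell area covered by stained E-selectin grains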;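 on nuclei count: 100% = median nuclei count of all wells on the same plate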). As to conditions: HUVEC TNFalpha-induced E-selectin immunofluorescence imaging, at 2 µM; inhibition: stronger effect = higher value; nuclei count: measured here: cell number, toxicity.
Assay [4] addresses Voltage-gated potassium channel subunit beta-2 (Rattus norvegicus) (UniProt P62483). Briefly: KvBeta enzyme negative modulators, primary screen, biochemical, NADPH fluorescence (AID 622;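 active means fluorescence slope higher than the sample average by over 3 SD, cut at about -0.22 in these data, passing the limit was not always enough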;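 further: slope of raw intensity against log time taken from 70 to 1610 s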). As to conditions: recombinant KvBeta, 4-cyanobenzaldehyde reduction, at 10 µM, stronger effect = higher value.
Assay [5] shares this target. As to the kind of experiment: KvBeta positive modulators, primary screen, biochemical, NADPH fluorescence (AID 623;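 active means NADPH fluorescence slope more negative than the mean of all samples by about 3 SD, 99.7% confidence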;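 further: fluorescence intensity change per second fitted from 20 to 320 s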). Conditions: Recombinant KvBeta, NADPH fluorescence decrease slope, 10 min; at 10 µM; stronger effect = lower value.
For assay [6], the target named is Muscarinic acetylcholine receptor M4 (Homo sapiens) (UniProt P08173). As to the kind of experiment: compounds altering M4/GIRK thallium flux, either direction, primary screen, M4 allosteric agonist project, cell-based, HEK293 M4/GIRK, BTC-AM (AID 625;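 active means fluorescence slope after compound addition differing from the mean of all tested samples at 99.7% confidence, mostly higher but some lower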;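 further: thallium influx through GIRK channels coupled to M4 in HEK293 cells with BTC-AM dye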). Conditions: at 10 µM, actives lie on both sides. In short, it runs like this: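 System: HEK293 cells with M4 receptor and GIRK channels | Incubation: Cells overnight at 37 °C, BTC-AM loading 1 h, reads 2 min total | Technique: Kinetic BTC-AM fluorescence sampled at 1 Hz, 10 s pre-addition baseline | Measure: Post-addition slope, 15–24 s, of baseline-normalized fluorescence | Control set: Carbachol positive, DMSO negative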
Muscarinic acetylcholine receptor M4 (Homo sapiens), sequence (P08173 whole entry, looked up): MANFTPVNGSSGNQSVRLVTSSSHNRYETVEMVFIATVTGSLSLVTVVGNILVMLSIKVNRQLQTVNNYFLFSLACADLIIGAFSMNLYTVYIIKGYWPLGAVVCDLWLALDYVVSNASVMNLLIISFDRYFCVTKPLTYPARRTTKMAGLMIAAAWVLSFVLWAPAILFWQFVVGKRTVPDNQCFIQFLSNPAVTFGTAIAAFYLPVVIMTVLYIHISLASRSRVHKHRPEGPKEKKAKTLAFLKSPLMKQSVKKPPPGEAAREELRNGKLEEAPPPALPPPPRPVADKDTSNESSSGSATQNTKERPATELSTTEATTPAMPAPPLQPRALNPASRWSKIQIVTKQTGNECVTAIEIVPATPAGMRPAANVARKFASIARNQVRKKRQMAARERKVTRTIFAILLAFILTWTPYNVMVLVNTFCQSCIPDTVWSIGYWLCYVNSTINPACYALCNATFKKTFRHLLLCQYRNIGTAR

A short description of assay [7]: inhibitors of Sendai virus-induced IRF3 signaling, primary screen, TLR/RLR signaling modifier project, cell-based, Sendai virus stimulus, luciferase, 10K MLSCN set (AID 602276;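 active means inhibition at or above 50% at 10 µM; inactive means inhibition below 50%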;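 further: firefly luciferase from ISG56 promoter only with Renilla not read in this screen; 0% = Sendai virus plus DMSO and 100% = medium plus DMSO without virus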). As to conditions: HEK293 RL24 IRF3 luciferase reporter, at 10 µM, stronger effect = higher value.
Assay [8] in a line: inhibitors of poly I:C-induced TLR3 signaling, primary screen, cell-based, poly I:C stimulus, luciferase, 10K MLSCN set (AID 602277;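 active means inhibition of the reporter signal at or above 50%; inactive means inhibition below 50%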). As to conditions: HEK293-TLR3 RL24 IRF3 luciferase reporter, at 10 µM, stronger effect = higher value.

Voltage-gated potassium channel subunit beta-2 (Rattus norvegicus), sequence (P62483 whole entry, looked up): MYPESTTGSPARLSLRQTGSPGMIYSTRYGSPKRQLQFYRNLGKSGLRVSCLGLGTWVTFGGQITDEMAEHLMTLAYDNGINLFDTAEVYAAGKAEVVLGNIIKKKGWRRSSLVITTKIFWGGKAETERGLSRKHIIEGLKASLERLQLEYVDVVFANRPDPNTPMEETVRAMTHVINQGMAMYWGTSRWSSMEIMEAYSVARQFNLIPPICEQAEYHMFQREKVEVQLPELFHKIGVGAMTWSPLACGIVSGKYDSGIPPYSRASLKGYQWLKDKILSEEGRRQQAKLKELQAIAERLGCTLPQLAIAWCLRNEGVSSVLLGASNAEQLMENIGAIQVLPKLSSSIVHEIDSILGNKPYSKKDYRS

Take `O=c1c2c3c(sc2nc2sc(C4CC4)nn12)CCCC3`: in assay [1], the cell count turned out to be 428. For the same molecule, the inhibition was -8.3% (inactive) in assay [1], 34.4% (inactive) in assay [3], -18.7% (inactive) in assay [7] and -51.7% (inactive) in assay [8]. Further, the inhibition of aggregation in assay [2] was 19.5% (inactive). For the same molecule, the nuclei count in assay [2] was 80.2%; in assay [3] it was 67.7%. The values for the fluorescence slope in assay [4] and in assay [6] were -0.602 (inactive) and 0.00546 (inactive), respectively. In assay [5], the NADPH fluorescence slope was 3.7e-05 (inactive).

For the molecule `O=C(NC1(C(F)(F)F)NC(=O)N(Cc2ccco2)C1=O)c1cccnc1` (centres undefined), the cell count in assay [1] stood at 495. Besides, the inhibition was 1.8% (inactive) in assay [1], -26.5% (inactive) in assay [3], 9.43% (inactive) in assay [7] and 12.8% (inactive) in assay [8]. The inhibition of aggregation in assay [2] was 1.2% (inactive). The nuclei count in assay [2] was 104%; in assay [3], 122%. Also, the fluorescence slope was -0.461 (inactive) in assay [4] and 0.00405 (inactive) in assay [6]. In assay [5], the NADPH fluorescence slope is -8.5e-05 (inactive).

As for `COC(=O)c1ccc2c(=O)n(Cc3ccco3)c(SCC(=O)Nc3ccc(C)c(Cl)c3)nc2c1`, the cell count in assay [1] was determined as 445. Also, the inhibition in assay [1] is 5% (inactive); in assay [3], 4.9% (inactive); in assay [7], 13.7% (inactive); in assay [8] it was 28.2% (inactive). In addition, the inhibition of aggregation in assay [2] was 10.1% (inactive). Besides, the nuclei count worked out at 115% in assay [2] and 91% in assay [3]. The figures for the fluorescence slope in assay [4] and in assay [6] were -0.436 (inactive) and 0.00926 (inactive), respectively. Moreover, the NADPH fluorescence slope in assay [5] is -2.2e-05 (inactive).

With `CC1=C(C#N)C(=O)NC(C)(C)C1`, the cell count in assay [1] was 410. In addition, the inhibition in assay [1] is 4.1% (inactive); in assay [3], 6.4% (inactive); in assay [7], 13.9% (inactive); in assay [8], 21.4% (inactive). Besides, in assay [2], the inhibition of aggregation is -3.7% (inactive). The nuclei count in assay [2] came to 100%; in assay [3], 109%. Besides, the fluorescence slope in assay [4] is -0.413 (inactive); in assay [6], 0.00867 (inactive). In addition, in assay [5], the NADPH fluorescence slope was 1.8e-05 (inactive).

`N#Cc1c(NC(=O)CSc2nc(N)cc(=O)[nH]2)sc2c1CCCCCC2`: in assay [1], the cell count is 728. Besides, the inhibition in assay [1] is -14% (inactive); in assay [3], -105% (inactive); in assay [7], -11.2% (inactive); in assay [8] it was -48.5% (inactive). In addition, the inhibition of aggregation in assay [2] is -2% (inactive). For the same molecule, the nuclei count in assay [2] amounted to 115%; in assay [3] it was 122%. The fluorescence slope in assay [4] is -0.578 (inactive); in assay [6] it was 0.00398 (inactive). Besides, the NADPH fluorescence slope in assay [5] was -3.4e-05 (inactive).

Turning to `CCn1cc(/C=C(/C#N)S(=O)(=O)c2ccccc2)cn1`, the cell count in assay [1] amounted to 593. Further, the inhibition in assay [1] was -10.9% (inactive); in assay [3], -61.5% (inactive); in assay [7] it was -4.56% (inactive); in assay [8], -9.84% (inactive). The inhibition of aggregation in assay [2] is 7% (inactive). The nuclei count amounted to 75% in assay [2] and 99.9% in assay [3]. In addition, the figures for the fluorescence slope in assay [4] and in assay [6] were -0.488 (inactive) and 0.00519 (inactive), respectively. In assay [5], the NADPH fluorescence slope was -9.1e-05 (inactive).

Consider `COc1cc(C2C(C#N)=C(N)OC3=C2C(=O)CCC3)ccc1OC(=O)N1CCOCC1` (centres undefined), for which, in assay [1], the cell count was found to be 503. Moreover, the inhibition is -34.2% (inactive) in assay [1], -20.8% (inactive) in assay [3], 8.74% (inactive) in assay [7] and 6.55% (inactive) in assay [8]. Further, in assay [2], the inhibition of aggregation was -16.1% (inactive). Moreover, the nuclei count in assay [2] was found to be 93.7%; in assay [3], 101%. In addition, the values for the fluorescence slope in assay [4] and in assay [6] were -0.37 (inactive) and 0.00858 (inactive), respectively. Moreover, in assay [5], the NADPH fluorescence slope is -7.7e-05 (inactive).

In the case of `CC(C)CC(=O)CN1C(=O)C2(OCCO2)c2ccccc21`, in assay [1], the cell count came to 490. The inhibition was -2.4% (inactive) in assay [1], 6.8% (inactive) in assay [3], 17.6% (inactive) in assay [7] and -9.91% (inactive) in assay [8]. In assay [2], the inhibition of aggregation was 22.6% (inactive). Also, the nuclei count was found to be 100% in assay [2] and 94.9% in assay [3]. Moreover, the fluorescence slope was -0.231 (inactive) in assay [4] and 0.00852 (inactive) in assay [6]. Moreover, the NADPH fluorescence slope in assay [5] is -1.2e-05 (inactive).

In the case of `O=C(c1noc2c1CCc1ccccc1-2)N1CCOCC1`, the cell count in assay [1] worked out at 234. The inhibition is -5.4% (inactive) in assay [1], -35.7% (inactive) in assay [3], -5.37% (inactive) in assay [7] and -37.8% (inactive) in assay [8]. The inhibition of aggregation in assay [2] was 18.9% (inactive). Besides, the nuclei count in assay [2] is 90.2%; in assay [3], 120%. In addition, the fluorescence slope in assay [4] is -0.572 (inactive); in assay [6] it was 0.0064 (inactive). The NADPH fluorescence slope in assay [5] is 2.9e-06 (inactive).

Turning to `CCn1c(COc2cccc3ccccc23)nnc1SCC(N)=O`, in assay [1], the cell count is 436. Further, the inhibition in assay [1] was 9.4% (inactive); in assay [3], -0.1% (inactive); in assay [7] it was 12.9% (inactive); in assay [8], 19.7% (inactive). The inhibition of aggregation in assay [2] was -3.1% (inactive). For the same molecule, the nuclei count in assay [2] is 99.6%; in assay [3], 124%. Besides, the figures for the fluorescence slope in assay [4] and in assay [6] were -0.524 (inactive) and 0.00477 (inactive), respectively. For the same molecule, the NADPH fluorescence slope in assay [5] was -6.7e-05 (inactive).

Regarding `CCCCN(C)Cc1c(C)[nH]c2c(Cl)cccc2c1=O`, the cell count in assay [1] is 326. The inhibition in assay [1] is -0.2% (inactive); in assay [3], -38.6% (inactive); in assay [7], 7.84% (inactive); in assay [8], 23.5% (inactive). In addition, the inhibition of aggregation in assay [2] was 0.9% (inactive). The results for the nuclei count in assay [2] and in assay [3] were 92.1% and 92.3%, respectively. The fluorescence slope in assay [4] is -0.434 (inactive); in assay [6] it was 0.00844 (inactive). Also, in assay [5], the NADPH fluorescence slope is 3.3e-05 (inactive).

With `Cn1c(Cc2csc(N)n2)nnc1SCC(=O)NC1CCCCC1`, the cell count in assay [1] was 662. In addition, the inhibition is -3.3% (inactive) in assay [1], 16.6% (inactive) in assay [3], 4.63% (inactive) in assay [7] and -2.17% (inactive) in assay [8]. The inhibition of aggregation in assay [2] is -15.2% (inactive). The nuclei count in assay [2] was found to be 101%; in assay [3], 91%. In addition, the fluorescence slope is -0.479 (inactive) in assay [4] and 0.00433 (inactive) in assay [6]. For the same molecule, in assay [5], the NADPH fluorescence slope is 1.7e-05 (inactive).

For the molecule `CC(C)Cn1cc(C(=O)NCC2CCCO2)c2c3ccccc3n(C)c2c1=O` (centres undefined), in assay [1], the cell count was determined as 267. Also, the inhibition in assay [1] is 11.4% (inactive); in assay [3] it was -24.4% (inactive); in assay [7], 13.7% (inactive); in assay [8], 18.7% (inactive). For the same molecule, the inhibition of aggregation in assay [2] was 3.2% (inactive). For the same molecule, the nuclei count in assay [2] worked out at 79.8%; in assay [3], 107%. The fluorescence slope in assay [4] was -0.523 (inactive); in assay [6], 0.00592 (inactive). In assay [5], the NADPH fluorescence slope was -3.1e-05 (inactive).

On to `O=C(COn1nnc2ccc(C(F)(F)F)cc21)Nc1nnc(-c2ccccc2)o1`, for which the cell count in assay [1] came out at 704. For the same molecule, the inhibition in assay [1] is -3.6% (inactive); in assay [3] it was 108% (active); in assay [7], 2.7% (inactive); in assay [8], 10.1% (inactive). The inhibition of aggregation in assay [2] was -0.6% (inactive). Besides, the nuclei count is 110% in assay [2] and 80.2% in assay [3]. Also, the fluorescence slope in assay [4] was -0.503 (inactive); in assay [6], 0.005 (inactive). For the same molecule, in assay [5], the NADPH fluorescence slope is -0.000163 (inactive).
